Source: ChEMBL document CHEMBL3872285, “Discovery of a Potent, Selective, and Orally Available PI3Kδ Inhibitor for the Treatment of Inflammatory Diseases” (ACS Med Chem Lett, 2017)

What was measured:
[1] = AUC in Wistar rat at 1 mg/kg, iv; format: ADME, organism-based; settings: in vivo
Outline: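 Wistar rats received a single 1 mg/kg intravenous dose. Plasma samples were collected and AUC was calculated from them, along with half-life, clearance and steady-state volume of distribution. Values are means of two animals (n=2).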

[2] = molecular target: PI3-kinase p110-alpha/p85-alpha (Homo sapiens, UniProt P42336); assay: Inhibition of full length recombinant human N-terminal His6-tagged PI3K p110alpha/human p85alpha expressed in baculovirus infected Sf21 insect cells using PIP2 as substrate preincubated for 30 mins followed by substrate addition by HTRF assay
Chain of PI3-kinase p110-alpha/p85-alpha (P27986 whole entry, canonical isoform): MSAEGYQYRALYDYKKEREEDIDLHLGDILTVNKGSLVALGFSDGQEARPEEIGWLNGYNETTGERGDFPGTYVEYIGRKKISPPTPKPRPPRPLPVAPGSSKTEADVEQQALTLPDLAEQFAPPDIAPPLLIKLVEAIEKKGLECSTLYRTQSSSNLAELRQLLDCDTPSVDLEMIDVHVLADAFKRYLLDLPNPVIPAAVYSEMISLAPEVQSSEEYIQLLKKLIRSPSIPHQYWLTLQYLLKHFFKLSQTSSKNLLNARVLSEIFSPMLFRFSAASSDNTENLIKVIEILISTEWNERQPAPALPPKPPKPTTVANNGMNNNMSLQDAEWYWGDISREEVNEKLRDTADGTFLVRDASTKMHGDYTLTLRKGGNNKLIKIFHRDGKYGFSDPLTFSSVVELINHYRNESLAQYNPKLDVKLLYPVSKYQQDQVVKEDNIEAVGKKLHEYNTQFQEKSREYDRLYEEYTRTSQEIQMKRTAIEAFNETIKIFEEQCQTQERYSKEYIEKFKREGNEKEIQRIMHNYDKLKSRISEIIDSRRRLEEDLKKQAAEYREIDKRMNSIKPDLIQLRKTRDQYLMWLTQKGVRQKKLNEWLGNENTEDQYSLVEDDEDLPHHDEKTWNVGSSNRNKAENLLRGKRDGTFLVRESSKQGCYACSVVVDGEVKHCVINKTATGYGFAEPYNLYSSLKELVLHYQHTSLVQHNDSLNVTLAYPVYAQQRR
Chain of PI3-kinase p110-alpha/p85-alpha (P42336 whole entry, canonical isoform): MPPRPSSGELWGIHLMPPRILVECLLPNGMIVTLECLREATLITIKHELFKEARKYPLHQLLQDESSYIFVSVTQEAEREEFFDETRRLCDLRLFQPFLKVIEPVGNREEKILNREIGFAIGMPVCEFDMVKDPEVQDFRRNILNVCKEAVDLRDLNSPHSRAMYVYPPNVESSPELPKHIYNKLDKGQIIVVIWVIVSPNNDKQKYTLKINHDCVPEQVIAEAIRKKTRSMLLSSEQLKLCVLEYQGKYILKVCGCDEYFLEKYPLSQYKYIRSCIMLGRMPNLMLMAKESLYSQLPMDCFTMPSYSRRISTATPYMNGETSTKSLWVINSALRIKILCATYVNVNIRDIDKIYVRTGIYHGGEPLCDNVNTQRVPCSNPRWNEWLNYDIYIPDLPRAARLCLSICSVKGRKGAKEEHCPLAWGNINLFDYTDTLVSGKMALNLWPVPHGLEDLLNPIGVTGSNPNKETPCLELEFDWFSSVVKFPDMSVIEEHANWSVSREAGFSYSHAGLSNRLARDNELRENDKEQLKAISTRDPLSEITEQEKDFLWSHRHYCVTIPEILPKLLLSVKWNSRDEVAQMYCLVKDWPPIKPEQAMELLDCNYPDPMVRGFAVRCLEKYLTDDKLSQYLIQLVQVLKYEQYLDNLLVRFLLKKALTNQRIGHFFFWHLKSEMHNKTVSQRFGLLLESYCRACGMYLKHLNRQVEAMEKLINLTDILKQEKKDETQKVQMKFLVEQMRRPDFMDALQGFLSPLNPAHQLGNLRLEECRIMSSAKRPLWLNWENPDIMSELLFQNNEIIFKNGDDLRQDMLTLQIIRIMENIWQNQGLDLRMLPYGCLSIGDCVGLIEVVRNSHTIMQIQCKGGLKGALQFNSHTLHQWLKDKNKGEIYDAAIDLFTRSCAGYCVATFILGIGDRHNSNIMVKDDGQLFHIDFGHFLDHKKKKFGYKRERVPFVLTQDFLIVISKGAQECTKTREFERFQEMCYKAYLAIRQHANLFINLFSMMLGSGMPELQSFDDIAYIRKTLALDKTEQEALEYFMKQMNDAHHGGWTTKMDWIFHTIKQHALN
Outline: (§1)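 Recombinant human class I PI3K isoform, HTRF readout. ATP held at the Km of the enzyme. Compound preincubated with enzyme for 30 min. PIP3 product detected by its displacement of biotin-PIP3 from an energy-transfer complex.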

[3] = Oral bioavailability in Wistar rat at 1 mg/kg administered via gavage; format: ADME, organism-based; settings: in vivo
[4] = Clearance in Wistar rat at 1 mg/kg, iv; settings: in vivo
[5] = Drug metabolism in human liver microsomes assessed as disappearance of parent compound at 5 uM after 30 mins in presence of NADPH by UPLC-MS/MS analysis
[6] = Drug metabolism in rat liver microsomes assessed as disappearance of parent compound at 5 uM after 30 mins in presence of NADPH by UPLC-MS/MS analysis
[7] = molecular target: PI3-kinase p110-delta/p85-alpha (Homo sapiens, UniProt O00329); assay: Inhibition of full length recombinant human N-terminal His6-tagged PI3K p110delta/human p85alpha expressed in baculovirus infected sf21 cells using PIP2 as substrate preincubated for 30 mins followed by substrate addition by HTRF assay
Chain of PI3-kinase p110-delta/p85-alpha (P27986 whole entry): as the sequence (P27986 whole entry, canonical isoform) above
Chain of PI3-kinase p110-delta/p85-alpha (O00329 whole entry): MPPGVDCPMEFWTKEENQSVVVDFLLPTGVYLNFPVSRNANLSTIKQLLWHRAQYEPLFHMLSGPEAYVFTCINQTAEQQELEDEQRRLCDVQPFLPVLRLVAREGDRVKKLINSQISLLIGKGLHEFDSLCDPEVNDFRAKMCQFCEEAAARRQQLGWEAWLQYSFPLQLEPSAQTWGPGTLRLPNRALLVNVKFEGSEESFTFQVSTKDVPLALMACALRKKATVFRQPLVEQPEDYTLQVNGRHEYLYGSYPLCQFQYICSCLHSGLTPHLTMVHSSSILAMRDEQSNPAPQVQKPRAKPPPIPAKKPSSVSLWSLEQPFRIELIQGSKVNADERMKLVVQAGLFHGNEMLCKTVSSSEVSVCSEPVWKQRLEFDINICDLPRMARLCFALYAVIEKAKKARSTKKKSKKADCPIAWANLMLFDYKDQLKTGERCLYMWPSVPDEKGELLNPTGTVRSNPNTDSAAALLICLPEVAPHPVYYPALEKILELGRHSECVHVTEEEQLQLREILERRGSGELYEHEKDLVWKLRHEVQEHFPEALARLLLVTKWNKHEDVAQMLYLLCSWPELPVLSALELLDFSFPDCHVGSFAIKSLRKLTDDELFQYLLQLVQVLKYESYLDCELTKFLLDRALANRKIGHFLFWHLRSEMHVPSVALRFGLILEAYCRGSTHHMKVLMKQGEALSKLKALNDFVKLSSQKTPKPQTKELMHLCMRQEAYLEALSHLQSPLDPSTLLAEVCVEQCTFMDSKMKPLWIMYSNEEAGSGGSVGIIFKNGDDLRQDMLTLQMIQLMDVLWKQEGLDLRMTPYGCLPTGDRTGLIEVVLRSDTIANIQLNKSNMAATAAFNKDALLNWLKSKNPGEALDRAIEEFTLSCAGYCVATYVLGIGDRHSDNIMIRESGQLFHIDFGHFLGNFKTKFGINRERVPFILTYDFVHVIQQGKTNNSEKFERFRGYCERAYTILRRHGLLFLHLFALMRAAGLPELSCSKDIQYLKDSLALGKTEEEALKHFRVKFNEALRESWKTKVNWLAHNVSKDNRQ

[8] = Half life in Wistar rat at 1 mg/kg, iv; format: ADME, organism-based; settings: in vivo
[9] = molecular target: PI3K p110 beta/p85 alpha (Homo sapiens, UniProt P42338); assay: Inhibition of full length recombinant human N-terminal […]-tagged PI3K p110beta/full length human p85alpha expressed in baculovirus infected Sf21 insect cells using PIP2 as substrate preincubated for 30 mins followed by substrate addition by HTRF assay; outline: as §1
Chain of PI3K p110 beta/p85 alpha (P27986 whole entry): as the sequence (P27986 whole entry, canonical isoform) above
Chain of PI3K p110 beta/p85 alpha (P42338 whole entry): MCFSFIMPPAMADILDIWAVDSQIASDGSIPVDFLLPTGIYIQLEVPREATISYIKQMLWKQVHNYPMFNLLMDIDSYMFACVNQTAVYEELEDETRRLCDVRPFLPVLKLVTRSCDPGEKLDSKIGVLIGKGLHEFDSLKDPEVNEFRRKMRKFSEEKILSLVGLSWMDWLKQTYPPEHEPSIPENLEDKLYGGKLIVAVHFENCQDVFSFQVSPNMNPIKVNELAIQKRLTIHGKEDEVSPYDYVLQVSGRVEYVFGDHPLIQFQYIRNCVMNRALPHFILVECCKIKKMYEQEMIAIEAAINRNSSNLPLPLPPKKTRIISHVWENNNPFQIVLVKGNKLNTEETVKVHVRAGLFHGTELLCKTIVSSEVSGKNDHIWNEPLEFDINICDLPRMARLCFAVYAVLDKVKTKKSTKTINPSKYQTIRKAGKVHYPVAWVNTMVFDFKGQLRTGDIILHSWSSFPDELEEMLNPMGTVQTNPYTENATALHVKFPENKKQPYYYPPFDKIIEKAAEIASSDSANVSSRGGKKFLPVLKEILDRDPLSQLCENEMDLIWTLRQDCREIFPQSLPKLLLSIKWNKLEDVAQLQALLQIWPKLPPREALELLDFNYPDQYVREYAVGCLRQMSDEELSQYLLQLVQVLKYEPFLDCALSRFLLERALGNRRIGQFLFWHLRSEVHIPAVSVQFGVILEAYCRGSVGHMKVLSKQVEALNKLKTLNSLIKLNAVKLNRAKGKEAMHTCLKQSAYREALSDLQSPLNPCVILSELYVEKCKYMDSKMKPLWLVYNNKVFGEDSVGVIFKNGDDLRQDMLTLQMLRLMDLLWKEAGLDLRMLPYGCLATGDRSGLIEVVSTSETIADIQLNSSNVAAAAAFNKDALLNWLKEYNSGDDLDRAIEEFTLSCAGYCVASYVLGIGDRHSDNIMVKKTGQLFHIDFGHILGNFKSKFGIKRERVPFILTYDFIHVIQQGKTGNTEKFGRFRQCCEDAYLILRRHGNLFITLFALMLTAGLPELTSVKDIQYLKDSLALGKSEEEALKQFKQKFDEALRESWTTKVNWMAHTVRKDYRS

[10] = Protein binding in mouse plasma at 1uM by LC-MS/MS analysis; format: ADME, cell-free; settings: read-out: PPB
[11] = Protein binding in rat plasma at 1 uM by LC-MS/MS analysis; format: ADME, cell-free; settings: read-out: PPB
[12] = Protein binding in dog plasma at 1 uM by LC-MS/MS analysis; format: ADME, cell-free, Canis lupus familiaris; settings: read-out: PPB
[13] = Protein binding in human plasma at 1 uM by LC-MS/MS analysis; format: ADME, cell-free; settings: read-out: PPB
Outline: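 Binding measured by equilibrium dialysis at 37 °C, compound at 1 µM in human plasma; percent bound reported as mean.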

[14] = system: Rattus norvegicus; assay: In vivo inhibition of PI3Kdelta in Wistar rat assessed as reduction in ConA-induced increase in plasma IL2 production administered through oral gavage 1 hr prior to ConA measured 90 mins post ConA challenge by ELISA; format: functional; settings: read-out: ID50 (the source's name)
[15] = system: Rattus norvegicus; assay: Anti-inflammatory activity in Brown Norway rat assessed as reduction in OVA-induced eosinophil infilteration to bronchoalveolar lavage administered orally bid 1 hr prior to OVA challenge on day 14 and 6 hrs post OVA challenge on day 21 measured 24 hrs post last OVA challenge by microscopic method; format: functional
[16] = Half life in Beagle dog at 1 mg/kg, iv through bolus administration; format: ADME, organism-based, Canis lupus familiaris; settings: in vivo
[17] = AUC in Beagle dog at 1 mg/kg, iv through bolus administration; format: ADME, organism-based, Canis lupus familiaris; settings: in vivo
[18] = Clearance in Beagle dog at 1 mg/kg, iv through bolus administration; settings: in vivo
[19] = Apparent volume of distribution in Beagle dog at 1 mg/kg, iv through bolus administration; format: ADME, organism-based, Canis lupus familiaris; settings: in vivo, read-out: Vz
[20] = Oral bioavailability in Beagle dog at 1 mg/kg administered via gavage; format: ADME, organism-based, Canis lupus familiaris; settings: in vivo
[21] = Apparent permeability of compound at 20 uM after 5 hrs by PAMPA; format: ADME
[22] = Stability in human plasma at 5 uM up to 24 hrs by UPLC-MS/MS analysis; format: ADME, cell-free; settings: read-out: Stability
Outline: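 Compound incubated at 2 µg/ml in plasma (sodium heparin anticoagulant) at 37 °C for 24 h; percent remaining reported.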

[23] = molecular target: T1, Cytochrome P450 1A2 (Homo sapiens, UniProt P05177); assay: Inhibition of CYP1A2 in human liver microsomes assessed as reduction in Ethoxyresorufin O-deethylation at 1 to 25 uM by UPLC-MS/MS analysis; format: ADME
T1 sequence (P05177 whole entry): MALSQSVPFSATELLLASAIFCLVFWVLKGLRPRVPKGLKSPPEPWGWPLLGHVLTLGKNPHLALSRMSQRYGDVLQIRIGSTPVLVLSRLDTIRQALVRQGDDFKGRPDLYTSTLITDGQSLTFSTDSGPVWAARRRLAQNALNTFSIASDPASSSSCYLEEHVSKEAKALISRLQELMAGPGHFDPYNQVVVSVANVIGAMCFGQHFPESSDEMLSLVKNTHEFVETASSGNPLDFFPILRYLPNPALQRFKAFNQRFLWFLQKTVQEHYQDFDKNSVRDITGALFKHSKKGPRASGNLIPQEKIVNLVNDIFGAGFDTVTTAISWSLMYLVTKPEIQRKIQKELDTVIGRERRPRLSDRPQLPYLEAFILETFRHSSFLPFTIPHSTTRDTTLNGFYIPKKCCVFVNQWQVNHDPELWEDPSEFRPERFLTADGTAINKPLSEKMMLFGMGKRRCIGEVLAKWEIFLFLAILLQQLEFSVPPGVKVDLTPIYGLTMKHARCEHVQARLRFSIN

[24] = molecular target: Cytochrome P450 2C9 (Homo sapiens, UniProt P11712); assay: Inhibition of CYP2C9 in human liver microsomes assessed as reduction in diclofenac 4-hydroxylation at 1 to 25 uM by UPLC-MS/MS analysis; format: ADME
[25] = molecular target: Cytochrome P450 2C19 (Homo sapiens, UniProt P33261); assay: Inhibition of CYP2C19 in human liver microsomes assessed as reduction in S-mephenytoin-4-hydroxylation at 1 to 25 uM by UPLC-MS/MS analysis; format: ADME
[26] = molecular target: Cytochrome P450 2D6 (Homo sapiens, UniProt P10635); assay: Inhibition of CYP2D6 in human liver microsomes assessed as reduction in dextromethorphan O-demethylation at 1 to 25 uM by UPLC-MS/MS analysis; format: ADME
Chain of Cytochrome P450 2D6 (P10635 whole entry): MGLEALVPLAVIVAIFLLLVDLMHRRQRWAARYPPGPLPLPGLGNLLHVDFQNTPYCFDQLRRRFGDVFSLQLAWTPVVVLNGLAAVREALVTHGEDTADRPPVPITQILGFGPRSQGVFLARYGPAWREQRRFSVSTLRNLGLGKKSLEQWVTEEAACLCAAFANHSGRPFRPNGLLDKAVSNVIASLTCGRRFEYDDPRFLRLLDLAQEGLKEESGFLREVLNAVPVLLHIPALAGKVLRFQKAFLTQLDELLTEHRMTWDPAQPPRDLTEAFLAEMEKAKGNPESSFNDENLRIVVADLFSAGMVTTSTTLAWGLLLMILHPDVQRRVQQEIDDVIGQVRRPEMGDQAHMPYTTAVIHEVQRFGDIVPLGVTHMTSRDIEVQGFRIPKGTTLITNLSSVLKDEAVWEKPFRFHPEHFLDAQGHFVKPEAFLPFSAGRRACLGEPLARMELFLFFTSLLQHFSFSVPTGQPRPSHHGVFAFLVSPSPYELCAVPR

[27] = molecular target: Cytochrome P450 3A4 (Homo sapiens, UniProt P08684); assay: Inhibition of CYP3A4 in human liver microsomes assessed as reduction in testosterone 6beta-hydroxylation at 1 to 25 uM by UPLC-MS/MS analysis; format: ADME
Chain of Cytochrome P450 3A4 (P08684 whole entry): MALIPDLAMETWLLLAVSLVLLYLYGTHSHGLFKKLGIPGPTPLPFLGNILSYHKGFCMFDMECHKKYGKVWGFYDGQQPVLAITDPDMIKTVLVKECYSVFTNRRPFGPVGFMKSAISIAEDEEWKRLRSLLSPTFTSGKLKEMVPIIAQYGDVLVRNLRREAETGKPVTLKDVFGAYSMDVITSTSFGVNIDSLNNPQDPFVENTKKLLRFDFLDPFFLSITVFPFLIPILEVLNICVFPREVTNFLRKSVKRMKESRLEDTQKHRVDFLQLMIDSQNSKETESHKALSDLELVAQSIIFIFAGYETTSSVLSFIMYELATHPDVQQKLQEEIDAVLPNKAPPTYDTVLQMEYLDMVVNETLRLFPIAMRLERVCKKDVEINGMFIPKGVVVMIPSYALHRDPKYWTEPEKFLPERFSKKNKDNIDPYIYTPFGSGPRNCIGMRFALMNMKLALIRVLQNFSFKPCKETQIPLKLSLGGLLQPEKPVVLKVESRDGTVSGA

[28] = Apparent volume of distribution in Wistar rat at 1 mg/kg, iv; format: ADME, organism-based; settings: in vivo, read-out: Vz

AUC [1]: 1730 ng·h/mL
IC50 [2]: 8.2 µM
bioavailability [3]: 101%
clearance [4]: 9.6 mL/min/kg
metabolised at 0.5 h, 5 µM [5]: 16%
metabolised at 0.5 h, 5 µM [6]: 20%
IC50 [7]: 0.0026 µM
half-life [8]: 3.1 h
IC50 [9]: 0.094 µM
fraction unbound at 1 µM [10]: 0.35 to 0.4
fraction unbound at 1 µM [11]: 0.35 to 0.4
fraction unbound at 1 µM [12]: 0.35 to 0.4
fraction unbound at 1 µM [13]: 0.046 to 0.05
half-life [16]: 10.2 h
AUC [17]: 9440 ng·h/mL
clearance [18]: 1.4 mL/min/kg
Vd [19]: 1.2 L/kg
bioavailability [20]: 98%
Papp at 5 h, 20 µM [21]: 2.8 ×10⁻⁶ cm/s
remaining at 24 h, 5 µM [22]: 100%
IC50 [23]: > 25 µM
IC50 [24]: > 25 µM
IC50 [25]: > 25 µM
IC50 [26]: > 25 µM
IC50 [27]: > 25 µM
Vd [28]: 2.6 L/kg
SMILES: C[C@H](Nc1ncnc(N)c1C#N)c1nn2ccc(C#N)c2c(=O)n1-c1ccccc1
ED50 [14]: 0.13 mg/kg
Activity [15]: Dose-dependent effect
ED50 ([15]; po, read-out: ID50 (the source's name)): 0.16 mg/kg
